{"source": "ChEMBL document CHEMBL3407437", "about": "“Antibacterial drug leads: DNA and enzyme multitargeting” (J Med Chem, 2015)", "key": {"[1]": {"assay": "Binding affinity to DNA dodecamer complex (CGCGAATTCGCG)2 (unknown origin) assessed as change in melting temperature by differential scanning calorimetry"}, "[2]": {"assay": "Inhibition of Escherichia coli UPPS using FPP/IPP as substrate by spectrophotometry"}, "[3]": {"assay": "Inhibition of Staphylococcus aureus UPPS using FPP/IPP as substrate by spectrophotometry", "how_it_was_run": "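Continuous spectrophotometric assay following UPPS-catalysed condensation of FPP with IPP. IC50 from fit of inhibition data to rectangular hyperbolic dose-response function.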"}, "Staphylococcus aureus [4]": {"tested_on": "Staphylococcus aureus", "assay": "Antimicrobial activity against Staphylococcus aureus Newman after 9 hrs by spectrophotometry", "type": "functional, organism-based"}, "Escherichia coli": {"tested_on": "Escherichia coli", "assay": "Antimicrobial activity against Escherichia coli K-12 after 3 hrs by broth microdilution method", "type": "functional, organism-based", "details": "K-12, 3 h"}, "Staphylococcus aureus [5]": {"tested_on": "Staphylococcus aureus", "assay": "Antimicrobial activity against Staphylococcus aureus assessed as fractional Inhibitory concentration index", "type": "functional"}, "[6]": {"assay": "Inhibition of FPPS (unknown origin)"}, "Staphylococcus aureus [7]": {"tested_on": "Staphylococcus aureus", "assay": "Antimicrobial activity against Staphylococcus aureus", "type": "functional"}, "[8]": {"assay": "Inhibition of Staphylococcus aureus UPPS", "how_it_was_run": "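Continuous spectrophotometric assay following UPPS-catalysed condensation of FPP with IPP. Reaction contained 400 µM MESG, 25 µM IPP, 2.5 µM FPP, […] pH 7.5, 0.01% Triton X-100 and 1 mM MgCl2. IC50 from fit of inhibition data to rectangular hyperbolic dose-response function.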"}}, "data": [{"smiles": "C(=C\\c1cc2ccc(C3=NCCN3)cc2[nH]1)/c1cc2ccc(C3=NCCN3)cc2[nH]1", "values": [{"measurement": "ΔTm", "setting": "[1]", "result": 20, "unit": "°C"}, {"measurement": "IC50", "setting": "[2]", "result": 12, "unit": "µM"}, {"measurement": "IC50", "setting": "[3]", "result": 5.1, "unit": "µM"}, {"measurement": "EC50", "setting": "Staphylococcus aureus [4]", "result": 0.11, "unit": "µM"}, {"measurement": "EC50", "setting": "Escherichia coli", "result": 1.2, "unit": "µM"}]}, {"smiles": "c1cc2cc(-c3ccc(-c4cc5ccc(C6=NCCN6)cc5[nH]4)cc3)[nH]c2cc1C1=NCCN1", "values": [{"measurement": "ΔTm", "setting": "[1]", "result": 16, "unit": "°C"}, {"measurement": "IC50", "setting": "[2]", "result": 0.36, "unit": "µM"}, {"measurement": "IC50", "setting": "[3]", "result": 1.7, "unit": "µM"}, {"measurement": "EC50", "setting": "Staphylococcus aureus [4]", "result": 0.029, "unit": "µM"}, {"measurement": "EC50", "setting": "Escherichia coli", "result": 0.33, "unit": "µM"}]}, {"smiles": "S=C(Nc1cccc(C2=NCCN2)c1)c1ccc(-c2ccc(C(=S)Nc3cccc(C4=NCCN4)c3)cc2)cc1", "values": [{"measurement": "ΔTm", "setting": "[1]", "result": 7.1, "unit": "°C"}, {"measurement": "IC50", "setting": "[2]", "result": 9.2, "unit": "µM"}, {"measurement": "IC50", "setting": "[3]", "result": 3.5, "unit": "µM"}, {"measurement": "EC50", "setting": "Staphylococcus aureus [4]", "result": 3, "unit": "µM"}, {"measurement": "EC50", "setting": "Escherichia coli", "result": 58, "unit": "µM"}]}, {"smiles": "O=C(Nc1ccc(C2=NCCN2)cc1)c1ccc(C(=O)Nc2ccc(C3=NCCN3)cc2)c([N+](=O)[O-])c1", "values": [{"measurement": "ΔTm", "setting": "[1]", "result": 3.9, "unit": "°C"}, {"measurement": "IC50", "setting": "[2]", "result": 4.8, "unit": "µM"}, {"measurement": "IC50", "setting": "[3]", "result": 4.9, "unit": "µM"}, {"measurement": "EC50", "setting": "Staphylococcus aureus [4]", "result": 28, "unit": "µM"}, {"measurement": "EC50", "setting": "Escherichia coli", "result": 14, "unit": "µM"}]}, {"smiles": "c1cc2cc(-c3ccc(-c4cc5ccc(C6=NCCCN6)cc5[nH]4)cc3)[nH]c2cc1C1=NCCCN1", "values": [{"measurement": "ΔTm", "setting": "[1]", "result": 24, "unit": "°C"}, {"measurement": "IC50", "setting": "[2]", "result": 0.68, "unit": "µM"}, {"measurement": "IC50", "setting": "[3]", "result": 0.47, "unit": "µM"}, {"measurement": "EC50", "setting": "Staphylococcus aureus [4]", "result": 0.028, "unit": "µM"}, {"measurement": "EC50", "setting": "Escherichia coli", "result": 0.24, "unit": "µM"}]}, {"smiles": "O=C(Nc1cccc(C2=NCCN2)c1)c1ccc(-c2ccc(C(=O)Nc3cccc(C4=NCCN4)c3)cc2)cc1", "values": [{"measurement": "ΔTm", "setting": "[1]", "result": 11, "unit": "°C"}, {"measurement": "fractional inhibitory concentration index (FICI)", "setting": "Staphylococcus aureus [5]", "result": 0.25}, {"measurement": "IC50", "setting": "[6]", "result": 2, "unit": "µM"}, {"measurement": "MIC", "setting": "Staphylococcus aureus [7]", "result": 0.25, "unit": "mg/L"}, {"measurement": "IC50", "setting": "[8]", "result": 0.1, "unit": "µM"}]}, {"smiles": "COc1cccc(NC(=O)c2ccc(-c3ccc(C(=O)Nc4cccc(C5=NCCN5)c4)cc3)cc2)c1", "values": [{"measurement": "ΔTm", "setting": "[1]", "result": 5.2, "unit": "°C"}, {"measurement": "IC50", "setting": "[2]", "result": 9.4, "unit": "µM"}, {"measurement": "IC50", "setting": "[3]", "result": 2.1, "unit": "µM"}, {"measurement": "EC50", "setting": "Staphylococcus aureus [4]", "result": 7.7, "unit": "µM"}, {"measurement": "EC50", "setting": "Escherichia coli", "result": 570, "unit": "µM"}]}, {"smiles": "NCCc1cc(Br)cc(C#Cc2cccc(C#Cc3cc(Br)cc(CCN)c3)c2)c1", "values": [{"measurement": "ΔTm", "setting": "[1]", "result": -0.1, "unit": "°C"}, {"measurement": "IC50", "setting": "[2]", "result": 6.1, "unit": "µM"}, {"measurement": "IC50", "setting": "[3]", "result": 1.4, "unit": "µM"}, {"measurement": "EC50", "setting": "Staphylococcus aureus [4]", "result": 7.6, "unit": "µM"}, {"measurement": "EC50", "setting": "Escherichia coli", "result": 0.97, "unit": "µM"}]}, {"smiles": "N=C(N)c1ccc(OCCCCCOc2ccc(C(=N)N)cc2)cc1", "note": "[PENTAMIDINE]", "values": [{"measurement": "ΔTm", "setting": "[1]", "result": 2.7, "unit": "°C"}, {"measurement": "IC50", "setting": "[2]", "result": 400, "unit": "µM"}, {"measurement": "IC50", "setting": "[3]", "result": 240, "unit": "µM"}, {"measurement": "EC50", "setting": "Staphylococcus aureus [4]", "result": 4.2, "unit": "µM"}, {"measurement": "EC50", "setting": "Escherichia coli", "result": 12, "unit": "µM"}]}, {"smiles": "O=C(Nc1cccc(O[C@@H]2O[C@H](CO)[C@@H](O)[C@H](O)[C@H]2O)c1)c1ccc(-c2ccc(C(=O)Nc3cccc(C4=NCCN4)c3)cc2)cc1", "values": [{"measurement": "ΔTm", "setting": "[1]", "result": 5.8, "unit": "°C"}, {"measurement": "IC50", "setting": "[2]", "result": 380, "unit": "µM"}, {"measurement": "IC50", "setting": "[3]", "result": 530, "unit": "µM"}, {"measurement": "EC50", "setting": "Staphylococcus aureus [4]", "result": 570, "unit": "µM"}, {"measurement": "EC50", "setting": "Escherichia coli", "result": "> 1500", "unit": "µM"}]}, {"smiles": "OC[C@H]1O[C@@H](Oc2cccc(C#Cc3ccc(C#Cc4cccc(C5=NCCN5)c4)cc3)c2)[C@H](O)[C@@H](O)[C@@H]1O", "values": [{"measurement": "ΔTm", "setting": "[1]", "result": -1.2, "unit": "°C"}, {"measurement": "IC50", "setting": "[2]", "result": 14, "unit": "µM"}, {"measurement": "IC50", "setting": "[3]", "result": 5.6, "unit": "µM"}, {"measurement": "EC50", "setting": "Staphylococcus aureus [4]", "result": 380, "unit": "µM"}, {"measurement": "EC50", "setting": "Escherichia coli", "result": 900, "unit": "µM"}]}, {"smiles": "Cn1cc(NC(=O)c2cc(NC(=O)CNC(=N)N)cn2C)cc1C(=O)NCCC(=N)N", "note": "[NETROPSIN]", "values": [{"measurement": "ΔTm", "setting": "[1]", "result": 16, "unit": "°C"}, {"measurement": "IC50", "setting": "[2]", "result": 1400, "unit": "µM"}, {"measurement": "IC50", "setting": "[3]", "result": 1000, "unit": "µM"}, {"measurement": "EC50", "setting": "Staphylococcus aureus [4]", "result": 11, "unit": "µM"}, {"measurement": "EC50", "setting": "Escherichia coli", "result": 570, "unit": "µM"}]}, {"smiles": "O=C(Nc1cccc(Oc2ccccc2)c1)c1ccc(-c2ccc(C(=O)Nc3cccc(C4=NCCN4)c3)cc2)cc1", "values": [{"measurement": "ΔTm", "setting": "[1]", "result": 0.6, "unit": "°C"}, {"measurement": "IC50", "setting": "[2]", "result": 11, "unit": "µM"}, {"measurement": "IC50", "setting": "[3]", "result": 5.7, "unit": "µM"}, {"measurement": "EC50", "setting": "Staphylococcus aureus [4]", "result": 10, "unit": "µM"}, {"measurement": "EC50", "setting": "Escherichia coli", "result": "> 1500", "unit": "µM"}]}, {"smiles": "O=P(O)(O)C(O)(Cc1cccc(-c2cccc(NS(=O)(=O)c3cccc(S(=O)(=O)Nc4cccc(-c5cccc(CC(O)(P(=O)(O)O)P(=O)(O)O)c5)c4)c3)c2)c1)P(=O)(O)O", "values": [{"measurement": "ΔTm", "setting": "[1]", "result": -1, "unit": "°C"}, {"measurement": "IC50", "setting": "[2]", "result": 0.36, "unit": "µM"}, {"measurement": "IC50", "setting": "[3]", "result": 0.39, "unit": "µM"}, {"measurement": "EC50", "setting": "Staphylococcus aureus [4]", "result": 100, "unit": "µM"}, {"measurement": "EC50", "setting": "Escherichia coli", "result": "> 1500", "unit": "µM"}]}, {"smiles": "O=C(Nc1cccc(C2=NCCCN2)c1)c1ccc(-c2ccc(C(=O)Nc3cccc(C4=NCCCN4)c3)cc2)cc1", "values": [{"measurement": "ΔTm", "setting": "[1]", "result": 10, "unit": "°C"}, {"measurement": "IC50", "setting": "[2]", "result": 5.5, "unit": "µM"}, {"measurement": "IC50", "setting": "[3]", "result": 4.5, "unit": "µM"}, {"measurement": "EC50", "setting": "Staphylococcus aureus [4]", "result": 0.23, "unit": "µM"}, {"measurement": "EC50", "setting": "Escherichia coli", "result": 0.66, "unit": "µM"}]}, {"smiles": "CCCCCCOc1cccc(NC(=O)c2ccc(-c3ccc(C(=O)Nc4cccc(C5=NCCN5)c4)cc3)cc2)c1", "values": [{"measurement": "ΔTm", "setting": "[1]", "result": 0.7, "unit": "°C"}, {"measurement": "IC50", "setting": "[2]", "result": 25, "unit": "µM"}, {"measurement": "IC50", "setting": "[3]", "result": 8.9, "unit": "µM"}, {"measurement": "EC50", "setting": "Staphylococcus aureus [4]", "result": 280, "unit": "µM"}, {"measurement": "EC50", "setting": "Escherichia coli", "result": "> 1500", "unit": "µM"}]}]}
